Reference: paper PMC9476207 (ACS Omega, 2022)

How the values were obtained:
Experiment in all cases: NCI-60 single-dose antiproliferative screen
Format in all cases: cell-based
NCI/ADR-RES = conditions: Homo sapiens, 48 h, read-out: growth percent
Procedure, shortened: (§1)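 NCI-60 protocol. Lines were grown in RPMI 1640 with 5% FBS and 2 mM L-glutamine, plated and incubated 24 h at 37 °C; time-zero plates were TCA-fixed. The test compound was dissolved in DMSO, diluted in medium with 50 μg/mL gentamicin and given once at a final 10^-5 M (DMSO control) for 48 h. Cells were fixed with cold TCA (1 h, 4 °C) and stained with 0.4% SRB in 1% acetic acid for 10 min. Dye was dissolved in 10 mM Trizma base and read at 515 nm. Growth percent was calculated from time-zero, test and control ODs.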

DU-145 = conditions: Homo sapiens, DU-145, 48 h, read-out: growth percent
Procedure, shortened: as §1

MDA-MB-435 = conditions: Homo sapiens, MDA-MB-435, 48 h, read-out: growth percent
Procedure, shortened: as §1

NCI-H226 = conditions: Homo sapiens, NCI-H226, 48 h, read-out: growth percent
Procedure, shortened: as §1

UO-31 = conditions: Homo sapiens, UO-31, 48 h, read-out: growth percent
Procedure, shortened: (§2)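 Cells grown in RPMI 1640 with 5% FBS and 2 mM L-glutamine, plated and held 24 h at 37 °C; time-zero plates TCA-fixed. DMSO stocks were diluted in gentamicin-containing medium to a final 10^-5 M, with a DMSO-only control. Exposure 48 h, 5% CO2. Adherent cells TCA-fixed 1 h at 4 °C, stained with 0.4% SRB, solubilised in 10 mM Trizma base, read at 515 nm. Growth percent derived from ODtzero, ODtest and ODctrl.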

NCI-H522 = conditions: Homo sapiens, NCI-H522, 48 h, read-out: growth percent
Procedure, shortened: as §1

786-0 = conditions: Homo sapiens, 786-0, 48 h, read-out: growth percent
Procedure, shortened: as §1

SK-MEL-5 = conditions: Homo sapiens, SK-MEL-5, 48 h, read-out: growth percent
Procedure, shortened: as §2

T-47D = conditions: Homo sapiens, T47D, 48 h, read-out: growth percent
Procedure, shortened: as §2

NCI-H460 = conditions: Homo sapiens, NCI-H460, 48 h, read-out: growth percent
Procedure, shortened: as §1

HOP-92 = conditions: Homo sapiens, HOP-92, 48 h, read-out: growth percent
Procedure, shortened: as §1

HS 578T = conditions: Homo sapiens, 48 h, read-out: growth percent
Procedure, shortened: as §1

SK-OV-3 = conditions: Homo sapiens, SK-OV-3, 48 h, read-out: growth percent
Procedure, shortened: as §2

MOLT-4 = conditions: Homo sapiens, MOLT-4, 48 h, read-out: growth percent
Procedure, shortened: as §1

HCT-15 = conditions: Homo sapiens, HCT-15, 48 h, read-out: growth percent
Procedure, shortened: as §1

LOX IMVI = conditions: Homo sapiens, 48 h, read-out: growth percent
Procedure, shortened: as §1

MALME-3M = conditions: Homo sapiens, 48 h, read-out: growth percent
Procedure, shortened: as §1

OVCAR-5 = conditions: Homo sapiens, OVCAR-5, 48 h, read-out: growth percent
Procedure, shortened: as §1

U251 = conditions: Homo sapiens, U-251, 48 h, read-out: growth percent
Procedure, shortened: as §2

TK-10 = conditions: Homo sapiens, TK-10, 48 h, read-out: growth percent
Procedure, shortened: as §2

EKVX = conditions: Homo sapiens, 48 h, read-out: growth percent
Procedure, shortened: as §1

OVCAR-3 = conditions: Homo sapiens, OVCAR-3, 48 h, read-out: growth percent
Procedure, shortened: as §1

SF-268 = conditions: Homo sapiens, SF-268, 48 h, read-out: growth percent
Procedure, shortened: as §1

HOP-62 = conditions: Homo sapiens, HOP-62, 48 h, read-out: growth percent
Procedure, shortened: as §1

M14 = conditions: Homo sapiens, M14, 48 h, read-out: growth percent
Procedure, shortened: as §1

CAKI-1 = conditions: Homo sapiens, CAKI-1, 48 h, read-out: growth percent
Procedure, shortened: as §1

SNB-19 = conditions: Homo sapiens, SNB-19, 48 h, read-out: growth percent
Procedure, shortened: as §2

NCI-H322M = conditions: Homo sapiens, 48 h, read-out: growth percent
Procedure, shortened: as §1

OVCAR-4 = conditions: Homo sapiens, OVCAR-4, 48 h, read-out: growth percent
Procedure, shortened: as §1

COLO205 = conditions: Homo sapiens, COLO 205, 48 h, read-out: growth percent
Procedure, shortened: as §1

RPMI-8226 = conditions: Homo sapiens, RPMI-8226, 48 h, read-out: growth percent
Procedure, shortened: as §1

SN12C = conditions: Homo sapiens, 48 h, read-out: growth percent
Procedure, shortened: as §2

RXF 393 = conditions: Homo sapiens, RXF 393, 48 h, read-out: growth percent
Procedure, shortened: as §1

MDA-MB-468 = conditions: Homo sapiens, MDA-MB-468, 48 h, read-out: growth percent
Procedure, shortened: as §1

SF-295 = conditions: Homo sapiens, SF-295, 48 h, read-out: growth percent
Procedure, shortened: as §1

OVCAR-8 = conditions: Homo sapiens, OVCAR-8, 48 h, read-out: growth percent
Procedure, shortened: as §1

SMILES	activity at 10 µM (NCI/ADR-RES) [%]	activity at 10 µM (DU-145) [%]	activity at 10 µM (MDA-MB-435) [%]	activity at 10 µM (NCI-H226) [%]	activity at 10 µM (UO-31) [%]	activity at 10 µM (NCI-H522) [%]	activity at 10 µM (786-0) [%]	activity at 10 µM (SK-MEL-5) [%]	activity at 10 µM (T-47D) [%]	activity at 10 µM (NCI-H460) [%]	activity at 10 µM (HOP-92) [%]	activity at 10 µM (HS 578T) [%]	activity at 10 µM (SK-OV-3) [%]	activity at 10 µM (MOLT-4) [%]	activity at 10 µM (HCT-15) [%]	activity at 10 µM (LOX IMVI) [%]	activity at 10 µM (MALME-3M) [%]	activity at 10 µM (OVCAR-5) [%]	activity at 10 µM (U251) [%]	activity at 10 µM (TK-10) [%]	also measured
COc1cc(CNC(=O)CCCC/C=C/C(C)C)ccc1OCc1cn(-c2ccc(Br)cc2)nn1 [14k, (E)-N-(4-((1-(4-Bromophenyl)-1H-1,2,3-triazol-4-yl)methoxy)-3-methoxybenzyl)-8-methylnon-6-enamide]	72	98.8	107	86.3	67.9	82.5	92	72	68.4	72.1	68.8	90.5	74.8	77.5	94	83.7	103	116	75.5	118	activity at 10 µM (EKVX): 72.7%; activity at 10 µM (OVCAR-3): 100%; activity at 10 µM (SF-268): 78.9%; activity at 10 µM (HOP-62): 88.2%; activity at 10 µM (M14): 90.2%; activity at 10 µM (CAKI-1): 74.3%; activity at 10 µM (SNB-19): 80.9%; activity at 10 µM (NCI-H322M): 90.6%; activity at 10 µM (OVCAR-4): 89.2%; activity at 10 µM (COLO205): 103%; activity at 10 µM (RPMI-8226): 57.4%; activity at 10 µM (SN12C): 83%; activity at 10 µM (RXF 393): 105%; activity at 10 µM (MDA-MB-468): 68.2%; activity at 10 µM (SF-295): 85.4%; activity at 10 µM (OVCAR-8): 79.6%
COc1cc(CNC(=O)C[C@H](C)CCC=C(C)C)ccc1OCc1cn(-c2ccc(Cl)cc2)nn1 [18b, (R)-N-(4-((1-(4-Chlorophenyl)-1H-1,2,3-triazol-4-yl)methoxy)-3-methoxybenzyl)-3,7-dimethyloct-6-enamide]	48	82.8	84.9	63.8	62.5	62.9	84.3	62.8	52.5	65	53	71.4	72.1	71.7	65.3	59.7	68.3	80.7	57.7	95.6	activity at 10 µM (EKVX): 75.3%; activity at 10 µM (OVCAR-3): 82.3%; activity at 10 µM (SF-268): 95.4%; activity at 10 µM (HOP-62): 61.5%; activity at 10 µM (M14): 90.8%; activity at 10 µM (CAKI-1): 45.9%; activity at 10 µM (SNB-19): 78.6%; activity at 10 µM (NCI-H322M): 83.5%; activity at 10 µM (OVCAR-4): 52.7%; activity at 10 µM (COLO205): 91.1%; activity at 10 µM (RPMI-8226): 75.3%; activity at 10 µM (SN12C): 67.7%; activity at 10 µM (RXF 393): 56.1%; activity at 10 µM (MDA-MB-468): 41.3%; activity at 10 µM (SF-295): 55.5%; activity at 10 µM (OVCAR-8): 49.1%
COc1cc(CNC(=O)CCCC/C=C/C(C)C)ccc1OCc1cn(-c2ccccc2Cl)nn1 [14c, (E)-N-(4-((1-(2-Chlorophenyl)-1H-1,2,3-triazol-4-yl)methoxy)-3-methoxybenzyl)-8-methylnon-6-enamide]	92	99.2	103	81.8	75.2	64.5	93.8	89.8	74.3	101	80.1	97.2	91.3	81	94.1	89.9	107	104	85.7	94.6	activity at 10 µM (EKVX): 82.1%; activity at 10 µM (OVCAR-3): 101%; activity at 10 µM (SF-268): 87.8%; activity at 10 µM (HOP-62): 82%; activity at 10 µM (M14): 92.6%; activity at 10 µM (CAKI-1): 93.4%; activity at 10 µM (SNB-19): 89.7%; activity at 10 µM (NCI-H322M): 89.4%; activity at 10 µM (OVCAR-4): 87.9%; activity at 10 µM (COLO205): 106%; activity at 10 µM (RPMI-8226): 75.5%; activity at 10 µM (SN12C): 94.5%; activity at 10 µM (RXF 393): 105%; activity at 10 µM (MDA-MB-468): 88.2%; activity at 10 µM (SF-295): 99.4%; activity at 10 µM (OVCAR-8): 89.6%
